Laboratory results published in ChEMBL document CHEMBL1157704, “Potent activity against K562 cells by polyamide-seco-CBI conjugates targeting histone H4 genes” (Bioorg Med Chem, 2010).
Activity calls are given as the source filed them.

What was measured:
K562 [1] = test: Effect on HIST2H2AB gene expression in human K562 cells assessed as change in mRNA transcript expression at 10 nM after 48 hrs by DNA microarray analysis relative to control; type: functional
Summary of the method: (§1)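 K562 CML cells (b3a2 Bcr-Abl) in standard ATCC-recommended culture, exposed once to 10 nM conjugate and harvested at 48 h. Untreated controls were also collected at 48 h. Transcripts were profiled on Human Gene 1.0 ST whole-genome oligonucleotide arrays, and each treated level was expressed relative to the untreated control, with a cutoff of at least twofold change.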

K562 [2] = test: Effect on HIST1H2BH gene expression in human K562 cells assessed as change in mRNA transcript expression at 10 nM after 48 hrs by DNA microarray analysis relative to control; type: functional
Summary of the method: (§2)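 Transcripts were profiled on Affymetrix GeneChip Human Gene 1.0 ST arrays in K562 cells treated at 10 nM. Treated cells were collected at 6, 12, 24 and 48 h; untreated controls were collected at 48 h. Transcripts changed at least twofold versus control were scored.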

K562 [3] = test: Effect on NDUFS4 gene expression in human K562 cells assessed as change in mRNA transcript expression at 10 nM after 48 hrs by DNA microarray analysis relative to control; type: functional; summary of the method: as §1
K562 [4] = test: Effect on RHD/RHCE gene expression in human K562 cells assessed as change in mRNA transcript expression at 10 nM after 48 hrs by DNA microarray analysis relative to control; type: functional; summary of the method: as §1
K562 [5] = test: Effect on HIST1H2BL gene expression in human K562 cells assessed as change in mRNA transcript expression at 10 nM after 48 hrs by DNA microarray analysis relative to control; type: functional; summary of the method: as §2
K562 [6] = test: Effect on TPK1 gene expression in human K562 cells assessed as change in mRNA transcript expression at 10 nM after 48 hrs by DNA microarray analysis relative to control; type: functional
Summary of the method: (§3)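 K562 CML cells (b3a2 Bcr-Abl) kept under standard culture conditions were exposed to 10 nM conjugate and harvested at 6, 12, 24 and 48 h. Untreated controls were harvested at 48 h. Whole-transcript oligonucleotide microarray profiling was done, and changes of at least twofold versus control were scored.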

K562 [7] = test: Effect on HIST1H4J gene expression in human K562 cells assessed as down-regulation of mRNA transcript expression at 10 nM after 48 hrs by DNA microarray analysis relative to control; type: functional; summary of the method: as §1
K562 [8] = test: Effect on CD226 gene expression in human K562 cells assessed as change in mRNA transcript expression at 10 nM after 48 hrs by DNA microarray analysis relative to control; type: functional; summary of the method: as §2
K562 [9] = test: Effect on HIST1H2AH gene expression in human K562 cells assessed as change in mRNA transcript expression at 10 nM after 48 hrs by DNA microarray analysis relative to control; type: functional; summary of the method: as §2
K562 [10] = test: Effect on TRY6/PRS gene expression in human K562 cells assessed as change in mRNA transcript expression at 10 nM after 48 hrs by DNA microarray analysis relative to control; type: functional; summary of the method: as §3
K562 [11] = test: Downregulation of histone H4C mRNA expression in human K562 cells at 250 nM after 48 hrs by real-time PCR analysis; type: functional
Summary of the method: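 Treated K562 cells were assayed by one-step real-time RT-PCR. Reverse transcription ran 50 °C for 10 min, then hot-start polymerase activation at 95 °C for 15 min. Cycling was 45 cycles of 95 °C 15 s, 55 °C 30 s and 72 °C 30 s. Levels were normalized to GAPDH mRNA; error shown as standard deviation.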

K562 [12] = test: Effect on C0MMD1 gene expression in human K562 cells assessed as change in mRNA transcript expression at 10 nM after 48 hrs by DNA microarray analysis relative to control; type: functional; summary of the method: as §2
K562 [13] = test: Effect on RP11-195B gene expression in human K562 cells assessed as change in mRNA transcript expression at 10 nM after 48 hrs by DNA microarray analysis relative to control; type: functional; summary of the method: as §1
K562 [14] = test: Downregulation of histone H4C mRNA expression in human K562 cells at 125 nM after 48 hrs by real-time PCR analysis; type: functional, cell-based
Summary of the method: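 K562 cells were treated for 48 h, and H4c and H4e mRNA were measured by one-step real-time RT-PCR. Reverse transcription ran at 50 °C for 10 min, then hot-start activation at 95 °C for 15 min. Cycling was 45 cycles of 95 °C 15 s, 55 °C 30 s and 72 °C 30 s. Levels were normalized to GAPDH mRNA; error bars are SD.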

K562 [15] = test: Effect on ITGA2B gene expression in human K562 cells assessed as change in mRNA transcript expression at 10 nM after 48 hrs by DNA microarray analysis relative to control; type: functional; summary of the method: as §1
K562 [16] = test: Effect on PLCB2 gene expression in human K562 cells assessed as change in mRNA transcript expression at 10 nM after 48 hrs by DNA microarray analysis relative to control; type: functional; summary of the method: as §1
K562 [17] = test: Effect on BBS9 gene expression in human K562 cells assessed as change in mRNA transcript expression at 10 nM after 48 hrs by DNA microarray analysis relative to control; type: functional; summary of the method: as §2
K562 [18] = test: Effect on DHFR gene expression in human K562 cells assessed as change in mRNA transcript expression at 10 nM after 48 hrs by DNA microarray analysis relative to control; type: functional; summary of the method: as §2
[19] = test system: histone H4c gene fragment DNA (human); test: Binding affinity to 5'-AGAAAA-3' sequence of 223 bp human histone H4c gene fragment DNA assessed as DNA alkylating activity at 5 to 100 nM after 15 hrs by PAGE
K562 [20] = test: Effect on LGALS3BP gene expression in human K562 cells assessed as change in mRNA transcript expression at 10 nM after 48 hrs by DNA microarray analysis relative to control; type: functional; summary of the method: as §1
K562 [21] = test: Effect on COMMD10 gene expression in human K562 cells assessed as change in mRNA transcript expression at 10 nM after 48 hrs by DNA microarray analysis relative to control; type: functional; summary of the method: as §2
K562 [22] = test: Cell cycle arrest in human K562 cells assessed as decrease in accumulation at G1 phase at 125 to 250 nM after 48 hrs propidium iodide staining-based FACS analysis; type: functional
Summary of the method: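 K562 cells, from ATCC and kept under ATCC-recommended conditions, were treated for 48 h and pelleted at 200g for 5 min. They were resuspended in PBS, fixed with prechilled 70% ethanol and stained with propidium iodide at 50 µg/mL. DNA content was read by flow cytometry to assign the G0–G1, S and G2–M fractions; sub-2C DNA content was taken as apoptosis.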

K562 [23] = test: Effect on FER gene expression in human K562 cells assessed as change in mRNA transcript expression at 10 nM after 48 hrs by DNA microarray analysis relative to control; type: functional; summary of the method: as §2
K562 [24] = test: Effect on PYROXD1 gene expression in human K562 cells assessed as change in mRNA transcript expression at 10 nM after 48 hrs by DNA microarray analysis relative to control; type: functional; summary of the method: as §1
K562 [25] = test: Effect on HIST1H1E gene expression in human K562 cells assessed as change in mRNA transcript expression at 10 nM after 48 hrs by DNA microarray analysis relative to control; type: functional; summary of the method: as §2

Activity [19]: Active
Structure (SMILES): CC(=O)Nc1cn(C)c(C(=O)Nc2cn(C)c(C(=O)NCCC(=O)Nc3cn(C)c(C(=O)NCCCC(=O)Nc4cc(C(=O)Nc5cn(C)c(C(=O)Nc6ccc7[nH]c(C(=O)N8CC(CCl)c9c8cc(O)c8ccccc98)cc7c6)n5)n(C)c4)n3)n2)n1 (stereo not given)
fold change (FC) (K562 [1]): >=2
fold change (FC) (K562 [2]): >=2
fold change (FC) (K562 [3]): >=2
fold change (FC) (K562 [4]): >=2
fold change (FC) (K562 [5]): >=2
fold change (FC) (K562 [6]): >=2
fold change (FC) (K562 [7]): 2.61
fold change (FC) (K562 [8]): >=2
fold change (FC) (K562 [9]): >=2
fold change (FC) (K562 [10]): >=2
Activity (K562 [11]): 93%
fold change (FC) (K562 [12]): >=2
fold change (FC) (K562 [13]): >=2
Activity (K562 [14]): Active
fold change (FC) (K562 [15]): >=2
fold change (FC) (K562 [16]): >=2
fold change (FC) (K562 [17]): >=2
fold change (FC) (K562 [18]): >=2
fold change (FC) (K562 [20]): >=2
fold change (FC) (K562 [21]): >=2
Activity (K562 [22]): Active
fold change (FC) (K562 [23]): >=2
fold change (FC) (K562 [24]): >=2
fold change (FC) (K562 [25]): >=2
